# From PubChem BioAssay AID743256 (The Scripps Research Institute Molecular Screening Center, 2014)
# In all, about 2,900 compounds went through this assay and about 1,300 (45%) were called active. The set was probably picked from earlier hits. The list is a sample of the results. Values without a mark were called inactive.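 The calls were made as follows: active = mean inhibition over the triplicate runs exceeds the activity threshold set in the earlier primary screen (cut at about 20% in these data); inactive = the rest.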
# Target: Disintegrin and metalloproteinase domain-containing protein 10 (Homo sapiens) (UniProt O14672)
# Assay: ADAM10 inhibitors, counter-screen for ADAM17 exosite inhibitor project, biochemical, FRET, human ADAM10 (AID 743256);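 also: 0% = DMSO wells and 100% = marimastat wells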
# Conditions: recombinant ADAM10, EDANS/DABCYL FRET peptide cleavage, 3 h; at 6.95 µM; stronger effect = higher value
# Procedure, shortened: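 System: human ADAM10 metalloprotease enzyme in a cell-free biochemical assay; amount: enzyme 2X stock at 20 nM; signal: FRET fluorescence readout; also added: EDANS/DABCYL DM2 peptide, 2X stock 20 µM; control set: 1 µM marimastat (high) and DMSO (low); times: 30 min plus 3 h, 25 °C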
# Chain of Disintegrin and metalloproteinase domain-containing protein 10 (Homo sapiens) (O14672 214-748 limits assumed): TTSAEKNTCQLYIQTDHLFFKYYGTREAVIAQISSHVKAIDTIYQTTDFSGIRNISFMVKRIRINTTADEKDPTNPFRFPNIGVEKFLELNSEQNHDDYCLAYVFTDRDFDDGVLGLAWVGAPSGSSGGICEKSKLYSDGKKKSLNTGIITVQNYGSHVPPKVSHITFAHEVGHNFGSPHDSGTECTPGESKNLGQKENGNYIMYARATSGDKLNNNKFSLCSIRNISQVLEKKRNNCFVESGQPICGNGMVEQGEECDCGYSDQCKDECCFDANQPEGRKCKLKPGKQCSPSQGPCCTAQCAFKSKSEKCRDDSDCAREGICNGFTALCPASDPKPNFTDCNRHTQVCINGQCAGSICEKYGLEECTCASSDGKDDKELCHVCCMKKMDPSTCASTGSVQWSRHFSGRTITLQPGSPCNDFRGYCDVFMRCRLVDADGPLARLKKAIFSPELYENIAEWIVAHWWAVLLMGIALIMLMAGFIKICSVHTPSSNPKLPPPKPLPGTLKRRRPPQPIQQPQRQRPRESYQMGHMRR
row,Compound,inhibition
1,CCOC(=O)c1cccc(NC(=O)CN(C)S(=O)(=O)c2ccc(-c3cocn3)s2)c1,4.04%
2,CCCN(CC(=O)NC(=O)NC1CCCCC1)CC(=O)Nc1cc(Cl)ccc1Cl,43.7% (active)
3,COc1cccc(CNc2nc(C(F)(F)F)nc3ccccc23)c1,8.29%
4,CCOc1ccc(OCC)c(-c2c(=O)n(OCc3ccc(Cl)cc3)c3ccccc3[n+]2[O-])c1,-2.21%
5,S=C(NCc1ccc(Cl)cc1)NC12CC3CC(CC(C3)C1)C2,22.6% (active)
6,O=C(CN1CCN(c2nc(-c3ccccc3)cs2)CC1)NCc1ccc2c(c1)OCO2,24.1% (active)
7,COC(=O)N(C)C[C@@H]1OCc2cnnn2CCCC(=O)N([C@@H](C)CO)C[C@@H]1C,-8.98%
8,C[C@@H]1CN([C@H](C)CO)C(=O)c2cc(-c3ccc(F)cc3)cnc2O[C@H]1CN(C)C(=O)c1ccc(F)cc1,12.7%
9,Cc1sc2nc(SCC(=O)c3ccc(O)c(O)c3)n(Cc3ccco3)c(=O)c2c1C,16.8%
10,CCOc1ccccc1C1CC(c2cccc(NS(C)(=O)=O)c2)=NN1C(=O)c1ccccc1 (centres undefined),-1.35%
11,O=C(CSc1nc(-c2ccccc2)cs1)Nc1cccc([N+](=O)[O-])c1,24.3% (active)
12,Cn1c(=O)c2c(nc(N/N=C/c3cccs3)n2Cc2ccc(Br)cc2)n(C)c1=O,-80.2%
13,COc1ccc(CC(N)c2csc(NC(=O)NC(c3ccccc3)c3ccccc3)n2)cc1 (centres undefined),5.76%
14,FC(F)(F)Oc1ccccc1C(c1nnnn1C1CCCCC1)N1CCN(C/C=C/c2ccccc2)CC1 (centres undefined),17.1%
15,Cc1cc(C)cc(NS(=O)(=O)c2ccc(Oc3ncc(C(F)(F)F)cc3Cl)cc2)c1,39% (active)
16,Cc1ccc(-c2nnc(SCC(=O)Nc3ccc(Oc4ccccc4)cc3)n2Cc2ccco2)cc1,30.9% (active)
17,C#CCN(C[C@H]1[C@H](OC(=O)NC2CCCC2)[C@H](OC(=O)NC2CCCC2)C[C@H]2C(=O)N(c3ccccc3)C(=O)[C@@H]12)S(=O)(=O)c1ccc(C)cc1,19.1%
18,C=CC(COCc1ccccc1)N(CC(=O)OC)S(=O)(=O)c1cc(Br)ccc1OC (centres undefined),13.2%
19,O=C(COC(=O)c1ccccc1)Nc1ccccc1Sc1ccccc1,20.3% (active)
20,CN(C)c1ccc(NC(=O)NC2CCCCN(Cc3ccc(Cl)cc3)C2=O)cc1 (centres undefined),1.4%
21,CCCn1nc(C(=O)NNC(=O)CSCC(=O)Nc2cc(C)on2)c2ccccc2c1=O,-0.39%
22,O=C(COC(=O)CCCSc1nc2ccccc2[nH]1)Nc1ccc(Oc2ccccc2)cc1,39.3% (active)
23,O=C(CSc1nc(Nc2ccccc2)nc(N2CCOCC2)n1)Nc1cc(Cl)ccc1O,33.4% (active)
24,N#C/C(=C/c1ccc(N2CCCCC2)o1)C(=O)NCCc1c[nH]c2ccccc12,23.4% (active)
25,CC(=O)Nc1ccc(S(=O)(=O)N2CCN(CCCOc3cc(C)ccc3C)CC2)cc1,12.4%
26,CC[C@@]12C(=O)N(c3ccccc3)C(=O)N1[C@H](c1ccc(Br)cc1)[C@@H]1C(=O)N(C(C)(C)C)C(=O)[C@@H]12,6.71%
27,CCn1c(Cc2cccs2)nnc1SCC(=O)c1ccc(C)cc1,2.71%

row,Compound,inhibition
1,COC(=O)c1c(C)[nH]c(C(=O)/C=C/c2ccc(Cl)cc2)c1C,-38.4%
2,Cc1cc(C)cc(NC(=S)NCCc2c[nH]c3ccccc23)c1,14%
3,NS(=O)(=O)c1ccc(NC(=O)COC(=O)C2(c3ccc(F)cc3)CCCC2)cc1,24.3% (active)
4,O=C(Cc1ncc(C(F)(F)F)cc1Cl)Nc1cccc(Br)c1,6.87%
5,Clc1ccc(C(Cn2ccnc2)OCc2ccsc2Cl)c(Cl)c1 (centres undefined),22.7% (active)
6,COc1ccc([C@@H]2[C@@H]3C(=O)N(C(C)(C)C)C(=O)[C@@H]3[C@]3(Cc4ccccc4)C(=O)N(c4cccc(Br)c4)C(=O)N23)cc1,28.6% (active)
7,CC(C)N(C(=O)[C@H]1C[C@H](CC(=O)NC(C)(C)C)C(=O)N2CCc3c([nH]c4ccc(Cl)cc34)[C@]12C)C(C)C,15.5%
8,O=C(Nc1ccc(C(=O)NCc2ccccc2Cl)cc1)C1=CSCCO1,9.95%
9,Cc1ccc(OCCOCCOc2ccc(Br)cc2/C=N\NC(=O)c2ccncc2)cc1,13.6%
10,Cc1onc(C(=O)NN)c1-c1csc(COc2ccccc2)n1,-5.47%
11,C=CCC[C@@H](Cc1ccc(F)cc1)C(=O)OC[C@H](Cc1c[nH]c2ccccc12)NC(=O)[C@@H](CC=C)CC(=O)N(CCO)Cc1ccccc1,35.2% (active)
12,CC(C)(C)N1C(=O)[C@H]2[C@@H](c3ccc(Br)cc3)N3C(=O)N(c4cccc(Cl)c4)C(=O)[C@@]3(C)[C@H]2C1=O,22.2% (active)
13,COc1ccc(C(=O)NN2C(=O)C3C(c4ccccc4)C=CC(c4ccccc4)C3C2=O)cc1 (centres undefined),25.6% (active)
14,COc1ccc(Cl)cc1NC(=O)COC(=O)C(CC(C)C)N1C(=O)C2CC=CCC2C1=O (centres undefined),17.9%
15,CC1(Cc2cccc(C#N)c2)C(=O)Nc2ccc(-c3cccc(C(F)(F)F)c3)cc21 (centres undefined),36.6% (active)
16,CCOC(=O)c1c(Cc2ccc(Cl)cc2)c[nH]c1C,19.5%
17,COc1ccccc1C(=O)NCC(=O)OCC(=O)NNC(=O)c1ccc(Br)cc1,3.18%
18,C=CC[C@H](CC(=O)N(CCO)Cc1ccccc1)C(=O)N[C@@H](COC(=O)[C@@H](CC=C)Cc1ccc(F)cc1)Cc1ccccc1,25.1% (active)
19,COc1ccc(CN(C)C(=O)CC(c2ccccc2)c2ccccc2)cc1,7.1%
20,C=CCC[C@@H](Cc1ccc(F)cc1)C(=O)O[C@H](CNC(=O)[C@H](CC=C)CC(=O)N(CCO)Cc1ccccc1)c1ccccc1,45.3% (active)
21,Cc1ccc(NC(=S)NNC(=O)CSc2nnc(SCc3ccccc3Cl)s2)cc1,37.1% (active)
22,Cc1ccc(C(=O)Nc2ccc(C)c(S(=O)(=O)N(C)C)c2)s1,19.2%
23,COc1ccc(-c2cc(C3CCN(c4ncccc4[N+](=O)[O-])CC3)[nH]n2)cc1,27.1% (active)
24,CC(C)Oc1cc(F)ccc1-c1cc(C(=O)Nc2cccc(Cl)c2)[nH]n1,25.8% (active)
25,COc1ccc(S(=O)(=O)N2CCCCC2)cc1Br,10.7%
26,CN(C)S(=O)(=O)c1cccc(NC(=O)COC(=O)C2(c3ccccc3F)CCCC2)c1,28% (active)
27,COc1cc(/C=N/n2c(C)n[nH]c2=S)ccc1OCc1ccccc1,-1.14%
